Screening results deposited in PubChem by several laboratories.
Arbovirus anti = antivirals against arbovirus infection, primary screen, cell-based, full library, 10K replicate subset | arbovirus infection cell-based antiviral screen | inhibition, % at 10 µM | 200,000 tested, 0.37% active; in the data active = inhibition above about 30%
Hck Nef HTS = inhibitors of Nef-activated human Hck kinase, primary screen, biochemical, Z-Lyte FRET, 384-well, Hck-YEEI; Tyrosine-protein kinase HCK (Homo sapiens), P08631; inhibition, % at 20 µM; Recombinant Hck-YEEI plus Nef, Z-Lyte FRET kinase assay; AID 463187, 2010; 220,000 tested, 0.68% active;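 active = Hck-Nef kinase inhibition above about 50%, limit read from the data; inactive = inhibition below that limit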;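 note: 0% = DMSO with Hck plus Nef and 100% = Hck alone without Nef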
Biofilm kill mix = clotrimazole potentiators killing C. albicans biofilm, primary screen, 4-compound mixtures. C. albicans biofilm persisters + clotrimazole, fluorescence viability; primary screen in compound mixtures of four per well. 120,000 tested, 0.02% active. inhibition, % at 7.6 µM;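 active = inhibition above 30.3% in the primary screen of four-compound pools, then above 30% when the compound was retested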;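 note: compounds exposed to preformed 24 h biofilms for 48 h; 0% = untreated biofilm control and 100% = clotrimazole plus chlorhexidine kill blank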
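Probe or stimulus – Clotrimazole 50 µg/mL co-treatment · System – C. albicans biofilms · Schedule – 24 h biofilm formation, then 48 h compound exposure, 37 °C · Evaluation – percent inhibition of biofilm viability · Technique – 2-h Alamar Blue fluorescence, 535/590 nm excitation/emission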
NCF1 inh = p47phox/p22phox peptide binding inhibitors, primary screen, biochemical, uHTS, NADPH oxidase regulatory subunit | Neutrophil cytosol factor 1 (Homo sapiens), P14598 | fluorescence polarization, 2 h | inhibition, % at 24.7 µM | 220,000 tested, 0.53% active | AID 1274, 2008;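 active = inhibition above about 30%, limit read from the data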;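 note: 0% = p47phox with labelled peptide and 100% = labelled peptide alone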
Target sequence (P14598 whole entry, looked up): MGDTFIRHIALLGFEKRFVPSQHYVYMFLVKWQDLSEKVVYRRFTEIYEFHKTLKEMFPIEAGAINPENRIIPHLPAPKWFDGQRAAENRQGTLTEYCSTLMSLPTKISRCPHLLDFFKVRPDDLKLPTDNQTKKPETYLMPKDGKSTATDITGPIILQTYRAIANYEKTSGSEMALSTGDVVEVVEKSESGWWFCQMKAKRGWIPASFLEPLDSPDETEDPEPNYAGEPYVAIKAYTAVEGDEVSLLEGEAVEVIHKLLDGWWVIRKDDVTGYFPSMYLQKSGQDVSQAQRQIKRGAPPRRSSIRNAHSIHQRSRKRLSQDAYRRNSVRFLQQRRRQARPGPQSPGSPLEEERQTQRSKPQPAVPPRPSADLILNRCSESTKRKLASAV
WT yeast gro inh = growth inhibition of WT strain, primary screen, mitochondrial fusion inhibitor project, WT and mutant strains, chemical genetic; inhibition, % at 10 µM; 190,000 tested, 2.1% active; mitochondrial fusion phenotypic screen; in the data active = inhibition above about 58%; tested in S. cerevisiae
RAM inhibit = inhibitors of the yeast RAM network, primary screen, dse1pr::URA3 reporter, 5-FOA selection. S. cerevisiae dse1pr::URA3 reporter, 5-FOA growth OD615, 2 d; analog-sensitive cbk1-as2 kinase mutant strain. inhibition, % at 50 µM. 190,000 tested, 1.8% active. AID 868, 2007;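 active = inhibition above a set limit, 3 SD over mean compound inhibition, cut at about 8.4% in these data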;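 note: 0% = DMSO-only wells with no growth and 100% = 10 µM 1-NA-PP1 full growth; inhibition rescues growth on 5-FOA so higher OD means more RAM inhibition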
Hck Nef conf = retest of Hck:Nef kinase inhibitor hits, confirmation, biochemical, Z-Lyte FRET, 384-well, p-Tyr peptide counterscreen. Recombinant Hck-YEEI:Nef, Z-Lyte FRET kinase assay. shares compounds with Hck Nef HTS. calls only at 10 µM. 1,300 tested, 28% active;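 active = average inhibition of at least 50%, with Z-scores no higher than 3 in both the phospho-tyrosine peptide and fluorescence counterscreens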
* marks the source's active call; other numbers are inactive results; i = inactive; nt = not tested or not shown; + = active, no number. Hits are enriched below; roughly 4.6% of the tested compounds scored in any of these assays.

SMILES | Arbovirus anti | Hck Nef HTS | Biofilm kill mix | NCF1 inh | WT yeast gro inh | RAM inhibit | Hck Nef conf
COc1ccc(CNC(=S)Nc2cc(C)ccc2C)cc1 | 2 | 6 | nt | 5 | 46 | 2 | nt
COc1ccc(CC(=O)NNC(=S)Nc2ccccc2)cc1Cl | 1 | 6 | 15 | -24 | -6 | -1 | nt
Oc1c(/C=C/C=C/C=Nc2ccccc2)sc(=S)n1Cc1ccccc1 | nt | 50* | 21 | -28 | nt | nt | i
O=C(c1ccc([N+](=O)[O-])cc1)n1nc(-c2ccccc2)nc1NCc1ccccc1 | 5 | 0 | nt | -9 | -1 | 7 | nt
O=C(NCCC1=CCCCC1)c1cc(-c2ccccn2)nc2ccccc12 | -5 | 60* | 3 | -2 | 9 | 8 | i
COC(=O)c1c(NC(C)=O)sc(Cc2ccccc2)c1C | -30 | -1 | nt | -35 | 9 | 6 | nt
NC(=O)c1nn(-c2ccc(Oc3ccccc3)cc2)c(=O)cc1O | -2 | 82* | -3 | -11 | -7 | 1 | +
O=C(COc1ccccc1[N+](=O)[O-])Nc1ccc2c(c1)OCO2 | -2 | 5 | 9 | -2 | 5 | 4 | nt
Cc1c(O)ccc2c(CN3CCN(CCO)CC3)cc(=O)oc12 | 7 | 63* | -3 | 0 | 3 | -1 | i
CCOC(=O)N1CCN(C(=O)c2ccccc2-c2ccccc2)CC1 | -23 | -2 | 15 | -12 | -6 | 0 | nt
COc1ccc(CCn2c(=S)[nH]c3cc(C(=O)NCc4ccco4)ccc3c2=O)cc1OC | -3 | 75* | nt | 20 | 1 | 4 | +
Cc1c(C(=O)N2CCN(c3ccc(C(F)(F)F)cn3)CC2)oc2ccccc12 | 5 | 3 | nt | -21 | 71* | 4 | nt
CN(C)S(=O)(=O)c1cccc(NC(=S)N/N=C/c2ccc(O)c(O)c2O)c1 | nt | 91* | 18 | -2 | nt | nt | +
CCCCOc1ccc(Cc2c(Cl)nc(SC)nc2N2CCOCC2)cc1 | 11 | 2 | 16 | -10 | 48 | 8 | nt
O=C(C(=O)N1CCN(c2cccc(Cl)c2)CC1)c1c[nH]c2ccccc12 | -2 | 17 | 22 | -5 | 30 | 1 | nt
O=C(CNC1=NCCC1)c1ccc(Cl)cc1 | -11 | -1 | 6 | -9 | 20 | 2 | nt
COc1ccc(Nc2ccnc(Nc3ccc(OC)cc3)n2)cc1 | -39 | 88* | 13 | -8 | 47 | 1 | +
COc1ccc(S(=O)(=O)Nc2cc3c(cc2C(C)=O)OCO3)cc1 | -23 | 54* | 0 | -7 | 9 | 1 | i
O=C(N/N=C/c1c[nH]c2ccc(Br)cc12)C1CC1 | nt | 16 | 14 | -33 | nt | nt | nt
CCOC(=O)c1ccc2c(c1)C1C=CCC1C(C(=O)O)N2 (centres undefined) | 0 | 59* | nt | 3 | 22 | 9.7* | +
O=[N+]([O-])c1ccccc1NC(=S)N/N=C/c1ccc(O)c(O)c1 | -11 | 87* | 3 | 2 | 7 | 2 | i
Cc1ccc(S(=O)(=O)n2nc(C)cc2C)cc1 | 7 | -1 | nt | 43* | 2 | 0 | nt
COc1ccc(CNC(=O)Nc2ccc3c(c2)N(C)C(=O)CS3)cc1 | -5 | 0 | 15 | -21 | 0 | 3 | nt
CCCNC(=O)COC(=O)c1cc2c(=O)n3ccccc3nc2s1 | 11 | 51* | 1 | 0 | -4 | 2 | i
Cc1cccc(NC(=O)CSc2ccc(C(N)=O)cc2[N+](=O)[O-])c1C | -5 | 2 | 8 | 0 | 6 | 2 | nt
CC(=O)/C(=C(/O)c1ccccc1)c1nc2ccccc2[nH]1 | -6 | 124* | 19 | -4 | -7 | 0 | +
COc1ccccc1NC(=O)COc1ccccc1C(=O)c1cnn(-c2ccccc2)c1 | 15 | 0 | 18 | 9 | 30 | 1 | nt
COc1cc(C(=O)N2CCN(c3ccc(C)cc3C)CC2)cc(OC)c1OC | -5 | -2 | nt | -29 | 7 | 2 | nt
Cc1ccc(C(=O)Nc2cccc([N+](=O)[O-])c2)cc1S(=O)(=O)Nc1ccc(C(=O)O)cc1 | 0 | 19 | 10 | 60* | -4 | 8 | nt
